Each structure is given as a SMILES string.

The target in the first data set is T1, Nucleotide-binding oligomerization domain-containing protein 1 (Homo sapiens) (UniProt Q9Y239).
T1 sequence (whole entry): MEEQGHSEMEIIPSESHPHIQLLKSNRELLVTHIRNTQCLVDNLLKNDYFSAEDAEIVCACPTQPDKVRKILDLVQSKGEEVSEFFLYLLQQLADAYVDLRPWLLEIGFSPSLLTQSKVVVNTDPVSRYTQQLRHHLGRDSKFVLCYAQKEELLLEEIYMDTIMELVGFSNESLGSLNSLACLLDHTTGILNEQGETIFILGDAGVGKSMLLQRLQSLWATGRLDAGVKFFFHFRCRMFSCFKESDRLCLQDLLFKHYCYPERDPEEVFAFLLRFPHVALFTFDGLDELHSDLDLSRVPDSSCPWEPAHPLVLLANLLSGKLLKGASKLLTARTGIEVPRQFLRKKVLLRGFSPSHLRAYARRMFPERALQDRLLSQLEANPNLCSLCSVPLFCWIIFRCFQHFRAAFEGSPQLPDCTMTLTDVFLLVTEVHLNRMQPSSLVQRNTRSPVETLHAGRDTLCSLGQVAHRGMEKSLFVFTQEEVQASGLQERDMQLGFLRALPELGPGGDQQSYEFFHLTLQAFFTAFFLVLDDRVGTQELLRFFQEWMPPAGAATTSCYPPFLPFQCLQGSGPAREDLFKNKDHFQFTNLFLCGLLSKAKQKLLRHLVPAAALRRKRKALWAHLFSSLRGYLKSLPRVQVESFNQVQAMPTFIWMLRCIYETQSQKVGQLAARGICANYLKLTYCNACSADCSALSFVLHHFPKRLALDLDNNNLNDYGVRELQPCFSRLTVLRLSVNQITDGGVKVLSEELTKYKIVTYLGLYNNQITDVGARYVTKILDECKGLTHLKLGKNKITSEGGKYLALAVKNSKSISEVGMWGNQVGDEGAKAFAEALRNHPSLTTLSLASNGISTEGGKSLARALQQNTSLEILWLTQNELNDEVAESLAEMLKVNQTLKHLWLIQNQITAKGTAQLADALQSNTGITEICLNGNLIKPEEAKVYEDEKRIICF
Description: Antagonist activity at human NOD1 expressed in HEK-Blue cells assessed as inhibition of C12-iE-DAP-stimulated cell activation at 10 uM preincubated for 3 hrs followed by C12-iE-DAP addition measured after 20 hrs by SEAP reporter gene assay. The class given is cell-based.
Conditions: not given
Put shortly:
(§1)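 HEK-Blue hNOD1 or hNOD2 cells preincubated with compound 3 h, then stimulated 20 h with C12-iE-DAP 50 ng/mL (NOD1) or MDP 100 ng/mL (NOD2); SEAP in supernatant quantified. Primary screen at 10 μM, hits repeated in triplicate; IC50 from dose-response, mean ± SD (n = 3), only for compounds reaching ≥50% inhibition at the screening concentration.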
In general terms: In a reporter assay the amount or activity of a reporter protein is the signal.
On to `COC(=O)CC[C@H]1NC(=O)c2cc(Oc3cccc(N(C)C)c3)c(NC(=O)COCc3cccc(F)c3)cc2NC1=O`, for which the inhibition was found to be 89.8%.
With `COC(=O)CC[C@H]1NC(=O)c2cc(Oc3cccc(N(C)C)c3)c(NC(=O)COCc3ccc(F)cc3)cc2NC1=O`, the inhibition is 46.4%.
For the compound `COC(=O)CC[C@H]1NC(=O)c2cc(Oc3cccc(N(C)C)c3)c(NC(=O)COCc3ccc(Br)cc3)cc2NC1=O`, the inhibition amounted to 93.9%.
Same read-out and setting: the result for `CCCCN(CCCC)C(=O)CC[C@H]1NC(=O)c2cc(Oc3cccc(N(C)C)c3)c(NC(=O)COCc3ccccc3)cc2NC1=O` reads 82%.
Still for that read-out and setting: the result for `CN(C)c1cccc(Oc2cc3c(cc2NC(=O)COCc2ccc(C(F)(F)F)cc2)NC(=O)[C@@H](CCC(=O)N2CCC(F)(F)CC2)NC3=O)c1` reads 90.9%.
As to `COC(=O)CC[C@H]1NC(=O)c2cc(Oc3cccc(N(C)C)c3)c(NC(=O)COCc3ccc(F)c(F)c3)cc2NC1=O`, the inhibition worked out at 89%.

The target of the next data set is T2, Nucleotide-binding oligomerization domain-containing protein 2 (Homo sapiens, UniProt Q9HC29). Description: Antagonist activity at human NOD2 expressed in HEK-Blue cells assessed as inhibition of MDP-stimulated cell activation at 5 uM preincubated for 3 hrs followed by MDP addition measured after 20 hrs by SEAP reporter gene assay. The class given is cell-based.
T2 sequence (Q9HC29 whole entry, the tested form may be a part): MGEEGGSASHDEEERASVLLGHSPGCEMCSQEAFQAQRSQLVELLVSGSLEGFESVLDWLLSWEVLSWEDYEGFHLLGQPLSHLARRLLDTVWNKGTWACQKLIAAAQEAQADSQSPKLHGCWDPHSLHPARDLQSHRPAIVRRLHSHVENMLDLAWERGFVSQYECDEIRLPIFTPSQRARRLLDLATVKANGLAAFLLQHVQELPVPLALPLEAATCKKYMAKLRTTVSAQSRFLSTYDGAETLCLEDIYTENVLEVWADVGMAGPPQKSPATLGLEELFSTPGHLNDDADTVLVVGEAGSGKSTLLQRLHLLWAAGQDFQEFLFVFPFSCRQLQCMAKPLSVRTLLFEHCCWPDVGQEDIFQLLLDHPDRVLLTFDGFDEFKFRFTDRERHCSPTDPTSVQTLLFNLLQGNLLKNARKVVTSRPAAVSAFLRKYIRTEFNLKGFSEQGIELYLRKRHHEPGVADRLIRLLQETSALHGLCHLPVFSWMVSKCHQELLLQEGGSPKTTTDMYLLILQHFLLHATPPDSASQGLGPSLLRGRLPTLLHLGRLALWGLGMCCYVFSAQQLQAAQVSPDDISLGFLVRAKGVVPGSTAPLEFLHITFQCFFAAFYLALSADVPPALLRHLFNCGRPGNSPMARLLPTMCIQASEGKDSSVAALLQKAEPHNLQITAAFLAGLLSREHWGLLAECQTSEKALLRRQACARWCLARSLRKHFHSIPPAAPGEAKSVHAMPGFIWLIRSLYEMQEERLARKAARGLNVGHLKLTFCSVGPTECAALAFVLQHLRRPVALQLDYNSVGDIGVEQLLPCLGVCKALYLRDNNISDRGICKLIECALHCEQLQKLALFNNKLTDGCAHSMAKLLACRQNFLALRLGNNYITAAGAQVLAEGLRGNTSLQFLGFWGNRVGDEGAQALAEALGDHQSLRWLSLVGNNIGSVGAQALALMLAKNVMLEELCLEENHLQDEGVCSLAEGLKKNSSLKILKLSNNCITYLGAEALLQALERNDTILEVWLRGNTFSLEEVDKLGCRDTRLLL
Conditions: not given
Regarding `COC(=O)CC[C@H]1NC(=O)c2cc(Oc3cccc(N(C)C)c3)c(NC(=O)COCc3cccc(F)c3)cc2NC1=O`, the inhibition was 67%.
On the same count and under the same terms, the figure for `COC(=O)CC[C@H]1NC(=O)c2cc(Oc3cccc(N(C)C)c3)c(NC(=O)COCc3ccc(F)cc3)cc2NC1=O` is 63.1%; for `COC(=O)CC[C@H]1NC(=O)c2cc(Oc3cccc(N(C)C)c3)c(NC(=O)COCc3ccc(Br)cc3)cc2NC1=O` it is 85%.
Consider `CCCCN(CCCC)C(=O)CC[C@H]1NC(=O)c2cc(Oc3cccc(N(C)C)c3)c(NC(=O)COCc3ccccc3)cc2NC1=O`, for which the inhibition was 85%.
Still for that read-out and setting: the figure for `CN(C)c1cccc(Oc2cc3c(cc2NC(=O)COCc2ccc(C(F)(F)F)cc2)NC(=O)[C@@H](CCC(=O)N2CCC(F)(F)CC2)NC3=O)c1` is 92.8%; for `COC(=O)CC[C@H]1NC(=O)c2cc(Oc3cccc(N(C)C)c3)c(NC(=O)COCc3ccc(F)c(F)c3)cc2NC1=O` it is 83.5%.

A further data set addresses T2, Nucleotide-binding oligomerization domain-containing protein 2. In words: Antagonist activity at human NOD2 expressed in HEK-Blue cells assessed as inhibition of MDP-stimulated cell activation at 10 uM preincubated for 3 hrs followed by MDP addition measured after 20 hrs by SEAP reporter gene assay. Format: cell-based.
Conditions: not given
The gist of the method:
as §1
Turning to `COC(=O)CC[C@H]1NC(=O)c2cc(Oc3cccc(N(C)C)c3)c(NC(=O)COCc3cccc(F)c3)cc2NC1=O`, the inhibition is 82.9%.
In the case of `COC(=O)CC[C@H]1NC(=O)c2cc(Oc3cccc(N(C)C)c3)c(NC(=O)COCc3ccc(F)cc3)cc2NC1=O`, the inhibition came out at 71.4%.
Still for that read-out and setting: the result for `COC(=O)CC[C@H]1NC(=O)c2cc(Oc3cccc(N(C)C)c3)c(NC(=O)COCc3ccc(Br)cc3)cc2NC1=O` reads 95.2%; that for `CCCCN(CCCC)C(=O)CC[C@H]1NC(=O)c2cc(Oc3cccc(N(C)C)c3)c(NC(=O)COCc3ccccc3)cc2NC1=O`, 88.6%; that for `CN(C)c1cccc(Oc2cc3c(cc2NC(=O)COCc2ccc(C(F)(F)F)cc2)NC(=O)[C@@H](CCC(=O)N2CCC(F)(F)CC2)NC3=O)c1`, 94.8%.
The same measure, in the same setting: the figure for `COC(=O)CC[C@H]1NC(=O)c2cc(Oc3cccc(N(C)C)c3)c(NC(=O)COCc3ccc(F)c(F)c3)cc2NC1=O` is 91.2%.

For a further data set the target is unchanged. Description: Antagonist activity at human NOD2 expressed in HEK-Blue cells assessed as inhibition of MDP-stimulated cell activation preincubated for 3 hrs followed by MDP addition measured after 20 hrs by SEAP reporter gene assay. Format: cell-based.
Conditions: not given
The gist of the method: as §1
In the case of `COC(=O)CC[C@H]1NC(=O)c2cc(Oc3cccc(N(C)C)c3)c(NC(=O)COCc3cccc(F)c3)cc2NC1=O`, the IC50 was determined as 4020 nM.
Still for that read-out and setting: the result for `COC(=O)CC[C@H]1NC(=O)c2cc(Oc3cccc(N(C)C)c3)c(NC(=O)COCc3ccc(F)cc3)cc2NC1=O` reads 3100 nM; that for `COC(=O)CC[C@H]1NC(=O)c2cc(Oc3cccc(N(C)C)c3)c(NC(=O)COCc3ccc(Br)cc3)cc2NC1=O`, 1190 nM.
In the case of `CCCCN(CCCC)C(=O)CC[C@H]1NC(=O)c2cc(Oc3cccc(N(C)C)c3)c(NC(=O)COCc3ccccc3)cc2NC1=O`, the IC50 was 1320 nM.
Turning to `CN(C)c1cccc(Oc2cc3c(cc2NC(=O)COCc2ccc(C(F)(F)F)cc2)NC(=O)[C@@H](CCC(=O)N2CCC(F)(F)CC2)NC3=O)c1`, the IC50 was determined as 810 nM.
With `COC(=O)CC[C@H]1NC(=O)c2cc(Oc3cccc(N(C)C)c3)c(NC(=O)COCc3ccc(F)c(F)c3)cc2NC1=O`, the IC50 is 1700 nM.

A further data set has as its target T1, Nucleotide-binding oligomerization domain-containing protein 1 (Homo sapiens). Description: Antagonist activity at human NOD1 expressed in HEK-blue cells assessed as inhibition of C12-iE-DAP-stimulated cell activation at 5 uM preincubated for 3 hrs followed by C12-iE-DAP addition measured after 20 hrs by SEAP reporter gene assay. Format: cell-based.
Conditions: not given
Take `COC(=O)CC[C@H]1NC(=O)c2cc(Oc3cccc(N(C)C)c3)c(NC(=O)COCc3cccc(F)c3)cc2NC1=O`: the inhibition worked out at 83.9%.
Turning to `COC(=O)CC[C@H]1NC(=O)c2cc(Oc3cccc(N(C)C)c3)c(NC(=O)COCc3ccc(F)cc3)cc2NC1=O`, the inhibition turned out to be 73.7%.
The same measure, in the same setting: the figure for `COC(=O)CC[C@H]1NC(=O)c2cc(Oc3cccc(N(C)C)c3)c(NC(=O)COCc3ccc(Br)cc3)cc2NC1=O` is 91%; for `CCCCN(CCCC)C(=O)CC[C@H]1NC(=O)c2cc(Oc3cccc(N(C)C)c3)c(NC(=O)COCc3ccccc3)cc2NC1=O` it is 81.8%.
Turning to `CN(C)c1cccc(Oc2cc3c(cc2NC(=O)COCc2ccc(C(F)(F)F)cc2)NC(=O)[C@@H](CCC(=O)N2CCC(F)(F)CC2)NC3=O)c1`, the inhibition was 91.2%.
For `COC(=O)CC[C@H]1NC(=O)c2cc(Oc3cccc(N(C)C)c3)c(NC(=O)COCc3ccc(F)c(F)c3)cc2NC1=O`, the inhibition is 83.7%.

Tested on in the next data set: not listed separately
In words: Cytotoxicity against HEK-Blue cells by SRB assay. Format: cell-based. The note with it: human.
`CN(C)c1cccc(Oc2cc3c(cc2NC(=O)COCc2ccc(C(F)(F)F)cc2)NC(=O)[C@@H](CCC(=O)N2CCC(F)(F)CC2)NC3=O)c1`: the Activity entry was “Toxic”.

The target in a further data set is T3, Nucleotide-binding oligomerization domain-containing protein 1 (Homo sapiens, UniProt Q9Y239).
T3 sequence (Q9Y239 whole entry): T1 sequence (whole entry)
Description: Antagonist activity at human NOD1 expressed in HEK-blue cells assessed as inhibition of C12-iE-DAP-stimulated cell activation preincubated for 3 hrs followed by C12-iE-DAP addition measured after 20 hrs by SEAP reporter gene assay. The class given is cell-based.
Conditions: not given
Put shortly: as §1
Consider `COC(=O)CC[C@H]1NC(=O)c2cc(Oc3cccc(N(C)C)c3)c(NC(=O)COCc3cccc(F)c3)cc2NC1=O`, for which the IC50 was 1370 nM.
On the same count and under the same terms, the figure for `COC(=O)CC[C@H]1NC(=O)c2cc(Oc3cccc(N(C)C)c3)c(NC(=O)COCc3ccc(F)cc3)cc2NC1=O` is 2360 nM; for `COC(=O)CC[C@H]1NC(=O)c2cc(Oc3cccc(N(C)C)c3)c(NC(=O)COCc3ccc(Br)cc3)cc2NC1=O` it is 580 nM.
On to `CCCCN(CCCC)C(=O)CC[C@H]1NC(=O)c2cc(Oc3cccc(N(C)C)c3)c(NC(=O)COCc3ccccc3)cc2NC1=O`, for which the IC50 was 1300 nM.
Same read-out and setting: the result for `CN(C)c1cccc(Oc2cc3c(cc2NC(=O)COCc2ccc(C(F)(F)F)cc2)NC(=O)[C@@H](CCC(=O)N2CCC(F)(F)CC2)NC3=O)c1` reads 430 nM.
The same measure, in the same setting: the figure for `COC(=O)CC[C@H]1NC(=O)c2cc(Oc3cccc(N(C)C)c3)c(NC(=O)COCc3ccc(F)c(F)c3)cc2NC1=O` is 1160 nM.

As a reminder, the inhibition is the share of the control response that was lost under treatment. As a reminder, the IC50 is the point on the concentration scale where inhibition reaches its midpoint.
